Measurements taken from ChEMBL document CHEMBL4627266, “Design and biological evaluation of a novel type of potential multi-targeting antimicrobial sulfanilamide hybrids in combination of pyrimidine and azoles” (Bioorg Med Chem Lett, 2020).
≈ marks a conversion by molar mass, not a printed value. Calls of active or inactive are those of the source. The calls are words filed in the database; no cut-off is given here.

Tested on: DNA
Test: Binding affinity to Enterococcus faecalis DNA assessed as increase in absorption peak at 460 nm by neutral red dye based absorption spectral assay
Type: nucleic-acid assay
Settings: not given

| Structure (SMILES) | Activity |
| --- | --- |
| Nc1ccc(S(=O)(=O)Nc2nccc(-n3ccc4ccccc43)n2)cc1 | Active |

Tested on: Enterococcus faecalis
Test: Antibacterial activity against Enterococcus faecalis by two fold serial microbroth dilution method
Type: functional
Settings: not given
Summary of the method: (§1)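 Two-fold serial dilution in microdilution plates (micro broth dilution) following CLSI. Panel includes clinical drug-resistant isolates and ATCC reference strains. Clinical drugs were run as positive controls.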

| Structure (SMILES) | MIC |
| --- | --- |
| Nc1ccc(S(=O)(=O)Nc2nccc(-n3ccc4ccccc43)n2)cc1 | 1 µg/mL (≈ 2.74 µM) |
| Nc1ccc(S(=O)(=O)Nc2nccc(-n3ccnc3)n2)cc1 | 128 µg/mL (≈ 405 µM) |
| Nc1ccc(S(=O)(=O)Nc2nccc(-n3ccc4cc([N+](=O)[O-])ccc43)n2)cc1 | 8 µg/mL (≈ 19.5 µM) |

Tested on: Enterococcus faecalis
Test: Antibacterial activity against Enterococcus faecalis measured after 16 passages by microbroth dilution method
Type: functional, organism-based
Settings: not given

| Structure (SMILES) | Activity |
| --- | --- |
| Nc1ccc(S(=O)(=O)Nc2nccc(-n3ccc4ccccc43)n2)cc1 | Active |

Tested on: not listed separately
Test: Cytotoxicity against human BEAS2B cells assessed as cell viability at 64 ug/ml incubated for 24 hrs by MTT assay relative to control
Type: cell-based
Settings: BEAS-2B cells, read-out: Activity
Summary of the method: (§2)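 A549 lung cancer cells and BEAS-2B normal lung epithelial cells were exposed to the compound at a range of concentrations up to 64 μg/mL for 24 h. Viability was read by colorimetric MTT cell proliferation assay. Doxorubicin at 0.5 µM served as positive control.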

| Structure (SMILES) | viability at 24 h, 64 ug/ml |
| --- | --- |
| Nc1ccc(S(=O)(=O)Nc2nccc(-n3ccc4ccccc43)n2)cc1 | 70% |

Tested on: Candida tropicalis
Test: Antifungal activity against Candida tropicalis by two fold serial microbroth dilution method
Type: functional
Settings: not given
Summary of the method: (§3)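 Antifungal MIC by two-fold serial dilution following CLSI, with a clinical drug as positive control. Panel includes clinical drug-resistant fungal isolates.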

| Structure (SMILES) | MIC |
| --- | --- |
| Nc1ccc(S(=O)(=O)Nc2nccc(-n3ccc4ccccc43)n2)cc1 | 2 to 8 µg/mL (≈ 5.47 to 21.9 µM) |
| Nc1ccc(S(=O)(=O)Nc2nccc(-n3ccc4cc([N+](=O)[O-])ccc43)n2)cc1 | 2 to 8 µg/mL (≈ 4.87 to 19.5 µM) |

Tested on: Enterococcus faecalis
Test: Induction of cell membrane permeabilization in Enterococcus faecalis at 12XMIC measured after 60 mins by PI staining based fluorescence assay
Type: organism-based
Settings: not given
Summary of the method: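 E. faecalis cells were treated with the compound at 12 × MIC in the presence of propidium iodide, which enters only compromised cells and fluoresces on binding dsDNA. Fluorescence at 617 nm was followed over time, to about 120 min.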

| Structure (SMILES) | Activity |
| --- | --- |
| Nc1ccc(S(=O)(=O)Nc2nccc(-n3ccc4ccccc43)n2)cc1 | Active |

Tested on: Staphylococcus aureus
Test: Antibacterial activity against Staphylococcus aureus ATCC 25923 by two fold serial microbroth dilution method
Type: functional
Settings: not given
Summary of the method: as §1

| Structure (SMILES) | MIC |
| --- | --- |
| Nc1ccc(S(=O)(=O)Nc2nccc(-n3ccc4ccccc43)n2)cc1 | 4 µg/mL (≈ 10.9 µM) |
| Nc1ccc(S(=O)(=O)Nc2nccc(-n3ccnc3)n2)cc1 | 256 µg/mL (≈ 809 µM) |
| Nc1ccc(S(=O)(=O)Nc2nccc(-n3ccc4cc([N+](=O)[O-])ccc43)n2)cc1 | 4 µg/mL (≈ 9.75 µM) |

Tested on: Candida albicans
Test: Antifungal activity against Candida albicans by two fold serial microbroth dilution method
Type: functional
Settings: not given
Summary of the method: as §3

| Structure (SMILES) | MIC |
| --- | --- |
| Nc1ccc(S(=O)(=O)Nc2nccc(-n3ccc4ccccc43)n2)cc1 | 2 to 8 µg/mL (≈ 5.47 to 21.9 µM) |
| Nc1ccc(S(=O)(=O)Nc2nccc(-n3ccc4cc([N+](=O)[O-])ccc43)n2)cc1 | 2 to 8 µg/mL (≈ 4.87 to 19.5 µM) |

Tested on: Pseudomonas aeruginosa
Test: Antibacterial activity against Pseudomonas aeruginosa by two fold serial microbroth dilution method
Type: functional
Settings: not given
Summary of the method: as §1

| Structure (SMILES) | MIC |
| --- | --- |
| Nc1ccc(S(=O)(=O)Nc2nccc(-n3ccc4ccccc43)n2)cc1 | 8 µg/mL (≈ 21.9 µM) |
| Nc1ccc(S(=O)(=O)Nc2nccc(-n3ccnc3)n2)cc1 | 128 µg/mL (≈ 405 µM) |
| Nc1ccc(S(=O)(=O)Nc2nccc(-n3ccc4cc([N+](=O)[O-])ccc43)n2)cc1 | 16 µg/mL (≈ 39 µM) |

Tested on: DNA
Test: Binding affinity to Enterococcus faecalis DNA assessed as hyperchromic effect by UV-visible spectrophotometric method
Type: nucleic-acid assay
Settings: not given

| Structure (SMILES) | Activity |
| --- | --- |
| Nc1ccc(S(=O)(=O)Nc2nccc(-n3ccc4ccccc43)n2)cc1 | Active |

Tested on: DNA
Test: Binding affinity to Enterococcus faecalis DNA assessed as decrease in maximum absorption of DNA-NR complex at 530 nm by neutral red dye based absorption spectral assay
Type: nucleic-acid assay
Settings: not given

| Structure (SMILES) | Activity |
| --- | --- |
| Nc1ccc(S(=O)(=O)Nc2nccc(-n3ccc4ccccc43)n2)cc1 | Active |

Tested on: Klebsiella pneumoniae
Test: Antibacterial activity against Klebsiella pneumoniae by two fold serial microbroth dilution method
Type: functional
Settings: not given
Summary of the method: as §1

| Structure (SMILES) | MIC |
| --- | --- |
| Nc1ccc(S(=O)(=O)Nc2nccc(-n3ccc4ccccc43)n2)cc1 | 32 µg/mL (≈ 87.6 µM) |
| Nc1ccc(S(=O)(=O)Nc2nccc(-n3ccnc3)n2)cc1 | 256 µg/mL (≈ 809 µM) |
| Nc1ccc(S(=O)(=O)Nc2nccc(-n3ccc4cc([N+](=O)[O-])ccc43)n2)cc1 | 32 µg/mL (≈ 78 µM) |

Tested on: Escherichia coli
Test: Antibacterial activity against Escherichia coli by two fold serial microbroth dilution method
Type: functional
Settings: not given
Summary of the method: as §1

| Structure (SMILES) | MIC |
| --- | --- |
| Nc1ccc(S(=O)(=O)Nc2nccc(-n3ccc4ccccc43)n2)cc1 | 32 µg/mL (≈ 87.6 µM) |
| Nc1ccc(S(=O)(=O)Nc2nccc(-n3ccnc3)n2)cc1 | 256 µg/mL (≈ 809 µM) |
| Nc1ccc(S(=O)(=O)Nc2nccc(-n3ccc4cc([N+](=O)[O-])ccc43)n2)cc1 | 8 µg/mL (≈ 19.5 µM) |

Tested on: Enterococcus faecalis
Test: Bactericidal activity against Enterococcus faecalis assessed as log10 reduction in CFU at MIC to 6XMIC by time kill kinetics analysis
Type: functional
Settings: not given
Summary of the method: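 E. faecalis was exposed to the compound at MIC and 6 × MIC. Viable counts (log CFU/mL) were followed over time.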

| Structure (SMILES) | Activity |
| --- | --- |
| Nc1ccc(S(=O)(=O)Nc2nccc(-n3ccc4ccccc43)n2)cc1 | >3 log10CFU/ml |

Tested on: Staphylococcus aureus
Test: Antibacterial activity against Staphylococcus aureus by two fold serial microbroth dilution method
Type: functional
Settings: not given
Summary of the method: as §1

| Structure (SMILES) | MIC |
| --- | --- |
| Nc1ccc(S(=O)(=O)Nc2nccc(-n3ccc4ccccc43)n2)cc1 | 32 µg/mL (≈ 87.6 µM) |
| Nc1ccc(S(=O)(=O)Nc2nccc(-n3ccnc3)n2)cc1 | 128 µg/mL (≈ 405 µM) |
| Nc1ccc(S(=O)(=O)Nc2nccc(-n3ccc4cc([N+](=O)[O-])ccc43)n2)cc1 | 32 µg/mL (≈ 78 µM) |

Tested on: DNA
Test: Binding affinity to Enterococcus faecalis DNA assessed as blue shift by UV-visible spectrophotometric method
Type: nucleic-acid assay
Settings: not given

| Structure (SMILES) | Activity |
| --- | --- |
| Nc1ccc(S(=O)(=O)Nc2nccc(-n3ccc4ccccc43)n2)cc1 | Active |

Tested on: not listed separately
Test: Cytotoxicity against human A549 cells assessed as cell viability at 64 ug/ml incubated for 24 hrs by MTT assay relative to control
Type: cell-based
Settings: read-out: Activity
Summary of the method: as §2

| Structure (SMILES) | viability at 24 h, 64 ug/ml |
| --- | --- |
| Nc1ccc(S(=O)(=O)Nc2nccc(-n3ccc4ccccc43)n2)cc1 | 70% |

Tested on: Escherichia coli
Test: Antibacterial activity against Escherichia coli ATCC 25922 by two fold serial microbroth dilution method
Type: functional
Settings: not given
Summary of the method: as §1

| Structure (SMILES) | MIC |
| --- | --- |
| Nc1ccc(S(=O)(=O)Nc2nccc(-n3ccc4ccccc43)n2)cc1 | 32 µg/mL (≈ 87.6 µM) |
| Nc1ccc(S(=O)(=O)Nc2nccc(-n3ccnc3)n2)cc1 | 256 µg/mL (≈ 809 µM) |
| Nc1ccc(S(=O)(=O)Nc2nccc(-n3ccc4cc([N+](=O)[O-])ccc43)n2)cc1 | 128 µg/mL (≈ 312 µM) |

Tested on: Staphylococcus aureus
Test: Antibacterial activity against methicillin-resistant Staphylococcus aureus by two fold serial microbroth dilution method
Type: functional
Settings: not given
Summary of the method: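 Two-fold serial microbroth dilution in microdilution plates, run per CLSI, with clinical antibacterial drugs as positive controls. The MRSA strain was a drug-resistant clinical isolate from infected patients. MIC (μg/mL) was read as the lowest concentration giving complete inhibition of visible bacterial growth.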

| Structure (SMILES) | MIC |
| --- | --- |
| Nc1ccc(S(=O)(=O)Nc2nccc(-n3ccc4ccccc43)n2)cc1 | 2 µg/mL (≈ 5.47 µM) |
| Nc1ccc(S(=O)(=O)Nc2nccc(-n3ccnc3)n2)cc1 | 32 µg/mL (≈ 101 µM) |
| Nc1ccc(S(=O)(=O)Nc2nccc(-n3ccc4cc([N+](=O)[O-])ccc43)n2)cc1 | 16 µg/mL (≈ 39 µM) |

Target: Albumin (Homo sapiens, UniProt P02768)
Sequence (P02768 whole entry): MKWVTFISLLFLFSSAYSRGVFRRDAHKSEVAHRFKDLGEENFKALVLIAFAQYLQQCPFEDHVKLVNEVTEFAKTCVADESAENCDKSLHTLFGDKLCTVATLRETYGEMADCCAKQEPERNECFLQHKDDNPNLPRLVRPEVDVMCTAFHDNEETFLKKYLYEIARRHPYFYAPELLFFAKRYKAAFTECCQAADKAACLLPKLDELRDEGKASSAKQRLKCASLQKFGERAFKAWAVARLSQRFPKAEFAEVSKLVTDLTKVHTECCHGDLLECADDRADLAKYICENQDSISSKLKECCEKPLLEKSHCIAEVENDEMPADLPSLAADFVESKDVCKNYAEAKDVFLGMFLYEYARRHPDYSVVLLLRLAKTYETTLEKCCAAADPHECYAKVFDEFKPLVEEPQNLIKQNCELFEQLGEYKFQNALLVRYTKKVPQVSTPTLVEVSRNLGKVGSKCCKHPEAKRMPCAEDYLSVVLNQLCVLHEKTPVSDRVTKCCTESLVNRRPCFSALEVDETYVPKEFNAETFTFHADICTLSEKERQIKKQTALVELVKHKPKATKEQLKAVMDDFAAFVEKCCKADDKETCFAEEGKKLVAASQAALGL
Test: Binding affinity to HSA by UV-visible spectrophotometric method
Type: ADME
Settings: isolated protein

| Structure (SMILES) | Activity |
| --- | --- |
| Nc1ccc(S(=O)(=O)Nc2nccc(-n3ccc4ccccc43)n2)cc1 | Active |

Tested on: Aspergillus fumigatus
Test: Antifungal activity against Aspergillus fumigatus by two fold serial microbroth dilution method
Type: functional
Settings: not given
Summary of the method: as §3

| Structure (SMILES) | MIC |
| --- | --- |
| Nc1ccc(S(=O)(=O)Nc2nccc(-n3ccc4ccccc43)n2)cc1 | 2 to 8 µg/mL (≈ 5.47 to 21.9 µM) |
| Nc1ccc(S(=O)(=O)Nc2nccc(-n3ccc4cc([N+](=O)[O-])ccc43)n2)cc1 | 2 to 8 µg/mL (≈ 4.87 to 19.5 µM) |

Tested on: Pseudomonas aeruginosa
Test: Antibacterial activity against Pseudomonas aeruginosa ATCC 27853 by two fold serial microbroth dilution method
Type: functional
Settings: not given
Summary of the method: as §1

| Structure (SMILES) | MIC |
| --- | --- |
| Nc1ccc(S(=O)(=O)Nc2nccc(-n3ccc4ccccc43)n2)cc1 | 1 µg/mL (≈ 2.74 µM) |
| Nc1ccc(S(=O)(=O)Nc2nccc(-n3ccnc3)n2)cc1 | 256 µg/mL (≈ 809 µM) |
| Nc1ccc(S(=O)(=O)Nc2nccc(-n3ccc4cc([N+](=O)[O-])ccc43)n2)cc1 | 8 µg/mL (≈ 19.5 µM) |

Tested on: Staphylococcus aureus
Test: Antibacterial activity against Staphylococcus aureus ATCC 29213 by two fold serial microbroth dilution method
Type: functional
Settings: not given
Summary of the method: as §1

| Structure (SMILES) | MIC |
| --- | --- |
| Nc1ccc(S(=O)(=O)Nc2nccc(-n3ccc4ccccc43)n2)cc1 | 8 µg/mL (≈ 21.9 µM) |
| Nc1ccc(S(=O)(=O)Nc2nccc(-n3ccnc3)n2)cc1 | 128 µg/mL (≈ 405 µM) |
| Nc1ccc(S(=O)(=O)Nc2nccc(-n3ccc4cc([N+](=O)[O-])ccc43)n2)cc1 | 64 µg/mL (≈ 156 µM) |

Tested on: Acinetobacter baumannii
Test: Antibacterial activity against Acinetobacter baumannii by two fold serial microbroth dilution method
Type: functional
Settings: not given
Summary of the method: as §1

| Structure (SMILES) | MIC |
| --- | --- |
| Nc1ccc(S(=O)(=O)Nc2nccc(-n3ccnc3)n2)cc1 | 64 µg/mL (≈ 202 µM) |
| Nc1ccc(S(=O)(=O)Nc2nccc(-n3ccc4cc([N+](=O)[O-])ccc43)n2)cc1 | 128 µg/mL (≈ 312 µM) |
